27 compounds from ChEMBL document CHEMBL1158535, “Thiazole, oxadiazole, and carboxamide derivatives of artemisinin are highly selective and potent inhibitors of Toxoplasma gondii” (J Med Chem, 2010) can be followed below.

The nature of data set [1]: Therapeutic index, ratio of TD50 for HFF cells to IC50 for Toxoplasma gondii F2. To be noted: human, read-out: TI. Format: cell-based.
Data set [2] is described as follows: Cytotoxicity against HFF after 5 days by CellTiter 96 Aqueous One Solution assay. To be noted: human, HFF cells; read-out: TD50.
The test system of data set [3] is Toxoplasma gondii. The data set can be described thus: Antiparasitic activity against Toxoplasma gondii 2F infected in HFF cells assessed as beta galactosidase activity after 5 days. To be noted: 120 h. The class given is functional, organism-based. The method in brief:
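HFF monolayers infected with β-galactosidase-expressing T. gondii 2F tachyzoites; compounds from final 320 μM serially diluted 0.5 log10, drug-free parasite control. After 4 days at 37°C/5% CO2, CPRG substrate added and incubated 1 more day. Absorbance 570-650 nm relative to parasite control. IC50 calculated; at least three independent experiments.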

Data set [4] has as its system Toxoplasma gondii. The data set can be described thus: Antiparasitic activity against Toxoplasma gondii 2F infected in HFF cells assessed as inhibition of parasite replication at 10 uM. Format: functional, organism-based. The method in brief:
(§1)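 HFF monolayers inoculated with tachyzoites, 2 h at 37°C/5% CO2, then compound (1, 5 or 10 μM) or DMSO added. Replication 24-26 h, then fixed, permeabilized, immunolabeled anti-p30 with DAPI. Parasites per vacuole (1, 2, 4, 8+) counted by eye in 10 random fields; reported as modal number/doublings.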

Data set [5] relates to Toxoplasma gondii. The data set can be described thus: Antiparasitic activity against Toxoplasma gondii 2F infected in HFF cells assessed as inhibition of parasite replication at 1 uM. Format: functional, organism-based. The method in brief:
as §1

For data set [6], the system named is Toxoplasma gondii. Kind of data set: Antiparasitic activity against Toxoplasma gondii 2F infected in HFF cells assessed as inhibition of parasite replication at 5 uM. Format: functional, organism-based. The procedure, abridged: as §1

As usually defined, the IC50 is the concentration at which inhibition is half-maximal.

Activity calls are given as the source filed them. The rule behind the calls is not given here.

In the case of `CC1=C(C(=O)NCc2cc(F)cc(F)c2)O[C@@H]2O[C@@]3(C)CC[C@H]4[C@H](C)CC[C@@H]1[C@@]24OO3`, the selectivity ratio in data set [1] was 1560. Also, the CC50 at 120 h in data set [2] is not below 320000 nM. Further, in the data set on Toxoplasma gondii [3], the half-inhibitory concentration (IC50) came out at 360 nM.

Consider `CC1=C(C(=O)NCc2ccccc2)O[C@@H]2O[C@@]3(C)CC[C@H]4[C@H](C)CC[C@@H]1[C@@]24OO3`, for which the selectivity ratio in data set [1] was 839. For the same compound, in data set [2], the CC50 at 120 h is not below 320000 nM. Further, the IC50 in the data set with Toxoplasma gondii [3] was 670 nM.

With `CC1=C(c2nc(-c3ccccc3)no2)O[C@@H]2O[C@@]3(C)CC[C@H]4[C@H](C)CC[C@@H]1[C@@]24OO3`, the result with Toxoplasma gondii [4], in the data set on Toxoplasma gondii [5] and in the data set on Toxoplasma gondii [6] was Active. For the same compound, the selectivity ratio in data set [1] came to 320. Further, in data set [2], the CC50 at 120 h worked out at 141000 nM. Besides, in the data set on Toxoplasma gondii [3], the IC50 was 440 nM.

As to `CC1=C(C(=O)NCc2ccc(F)c(F)c2)O[C@@H]2O[C@@]3(C)CC[C@H]4[C@H](C)CC[C@@H]1[C@@]24OO3`, the selectivity ratio in data set [1] came to 166. Further, the CC50 at 120 h in data set [2] worked out at 78000 nM. Moreover, the IC50 with Toxoplasma gondii [3] is 470 nM.

Take `CCNC(=O)C1=C(C)[C@@H]2CC[C@@H](C)[C@@H]3CC[C@@]4(C)OO[C@@]23[C@H](O1)O4`: in data set [1], the selectivity ratio is 38. For the same compound, in data set [2], the CC50 at 120 h is 259000 nM. The IC50 in the data set with Toxoplasma gondii [3] is 6800 nM.

With `CC1=C(c2nc(C)c(C)s2)O[C@@H]2O[C@@]3(C)CC[C@H]4[C@H](C)CC[C@@H]1[C@@]24OO3`, the result in the data set with Toxoplasma gondii [4], in the data set with Toxoplasma gondii [5] and in the data set on Toxoplasma gondii [6] was Active. Also, the selectivity ratio in data set [1] was determined as 240. Also, in data set [2], the CC50 at 120 h came to 38000 nM. The IC50 in the data set with Toxoplasma gondii [3] was 160 nM.

On to `CC1=C(c2nc(-c3ccc(C)cc3)cs2)O[C@@H]2O[C@@]3(C)CC[C@H]4[C@H](C)CC[C@@H]1[C@@]24OO3`, for which the selectivity ratio in data set [1] came to 1610. For the same compound, in data set [2], the CC50 at 120 h is not below 320000 nM. For the same compound, the IC50 with Toxoplasma gondii [3] was found to be 350 nM.

For `CC1=C(c2nc(-c3ccccc3)cs2)O[C@@H]2O[C@@]3(C)CC[C@H]4[C@H](C)CC[C@@H]1[C@@]24OO3`, the result with Toxoplasma gondii [4], in the data set on Toxoplasma gondii [5] and in the data set with Toxoplasma gondii [6] was Active. Further, the selectivity ratio in data set [1] amounted to 1650. The CC50 at 120 h in data set [2] was not below 320000 nM. The 50% inhibitory concentration (IC50) in the data set with Toxoplasma gondii [3] worked out at 340 nM.

Consider `CC1=C(C(=O)NCc2cc(Br)cc(Br)c2)O[C@@H]2O[C@@]3(C)CC[C@H]4[C@H](C)CC[C@@H]1[C@@]24OO3`, for which, in data set [1], the selectivity ratio amounted to 694. Besides, in data set [2], the CC50 at 120 h is not below 320000 nM. The IC50 in the data set on Toxoplasma gondii [3] was 810 nM.

For the compound `CC1=C(c2nc(C)cs2)O[C@@H]2O[C@@]3(C)CC[C@H]4[C@H](C)CC[C@@H]1[C@@]24OO3`, the result with Toxoplasma gondii [4], with Toxoplasma gondii [5] and in the data set on Toxoplasma gondii [6] was Active. In addition, the selectivity ratio in data set [1] was 1410. Also, the CC50 at 120 h in data set [2] is not below 320000 nM. Further, the IC50 in the data set on Toxoplasma gondii [3] was found to be 400 nM.

Turning to `COc1ccc(-c2csc(C3=C(C)[C@@H]4CC[C@@H](C)[C@@H]5CC[C@@]6(C)OO[C@@]45[C@H](O3)O6)n2)cc1`, the selectivity ratio in data set [1] worked out at 25. Moreover, in data set [2], the CC50 at 120 h stood at 19000 nM. For the same compound, the IC50 in the data set with Toxoplasma gondii [3] worked out at 750 nM.

Consider `CNC(=O)C1=C(C)[C@@H]2CC[C@@H](C)[C@@H]3CC[C@@]4(C)OO[C@@]23[C@H](O1)O4`, for which the selectivity ratio in data set [1] came out at 37. Also, the CC50 at 120 h in data set [2] was not below 320000 nM. Moreover, the IC50 in the data set on Toxoplasma gondii [3] came to 15000 nM.

For `CC1=C(c2nc(-c3ccc(S(C)(=O)=O)cc3)cs2)O[C@@H]2O[C@@]3(C)CC[C@H]4[C@H](C)CC[C@@H]1[C@@]24OO3`, the selectivity ratio in data set [1] was determined as 1340. In addition, the CC50 at 120 h in data set [2] was not below 320000 nM. In the data set with Toxoplasma gondii [3], the IC50 is 420 nM.

Turning to `CC1=C(C(=O)NCc2ccc(F)cc2)O[C@@H]2O[C@@]3(C)CC[C@H]4[C@H](C)CC[C@@H]1[C@@]24OO3`, in data set [1], the selectivity ratio worked out at 153. Also, the CC50 at 120 h in data set [2] stood at 72000 nM. Also, the IC50 in the data set on Toxoplasma gondii [3] came out at 470 nM.

For `CC1=C(C(=O)NCc2ccc(C(F)(F)F)cc2)O[C@@H]2O[C@@]3(C)CC[C@H]4[C@H](C)CC[C@@H]1[C@@]24OO3`, in data set [1], the selectivity ratio turned out to be 1650. In data set [2], the CC50 at 120 h is not below 320000 nM. Also, the IC50 in the data set on Toxoplasma gondii [3] was 340 nM.

As for `CC1=C(C(=O)NCc2ccc(C)cc2)O[C@@H]2O[C@@]3(C)CC[C@H]4[C@H](C)CC[C@@H]1[C@@]24OO3`, the selectivity ratio in data set [1] was found to be 331. Moreover, the CC50 at 120 h in data set [2] was 169000 nM. The half-maximal inhibitory concentration (IC50) with Toxoplasma gondii [3] came to 510 nM.

For the compound `C[C@@H]1CC[C@H]2[C@@H](C)C(=O)O[C@@H]3O[C@@]4(C)CC[C@@H]1[C@]32OO4` [ARTEMISININ], in data set [1], the selectivity ratio stood at 879. Besides, the CC50 at 120 h in data set [2] was not below 320000 nM. Further, the IC50 with Toxoplasma gondii [3] stood at 640 nM.

Consider `COc1cc(Cc2cnc(N)nc2N)cc(OC)c1OC` [TRIMETHOPRIM], for which the selectivity ratio in data set [1] is 12. The CC50 at 120 h in data set [2] was not below 320000 nM. Moreover, in the data set on Toxoplasma gondii [3], the IC50 turned out to be 46000 nM.

For `CCc1csc(C2=C(C)[C@@H]3CC[C@@H](C)[C@@H]4CC[C@@]5(C)OO[C@@]34[C@H](O2)O5)n1`, the selectivity ratio in data set [1] worked out at 1410. Besides, in data set [2], the CC50 at 120 h is not below 320000 nM. Further, the IC50 in the data set on Toxoplasma gondii [3] stood at 400 nM.

As to `CC1=C(c2nc(C(C)(C)C)cs2)O[C@@H]2O[C@@]3(C)CC[C@H]4[C@H](C)CC[C@@H]1[C@@]24OO3`, the result in the data set with Toxoplasma gondii [4], in the data set on Toxoplasma gondii [5] and with Toxoplasma gondii [6] was Active. Further, in data set [1], the selectivity ratio was 2250. For the same compound, the CC50 at 120 h in data set [2] is not below 320000 nM. For the same compound, the IC50 in the data set with Toxoplasma gondii [3] was 250 nM.

With `CC1=C(c2nc(C3CCCCC3)cs2)O[C@@H]2O[C@@]3(C)CC[C@H]4[C@H](C)CC[C@@H]1[C@@]24OO3`, in data set [1], the selectivity ratio stood at 3. Further, the CC50 at 120 h in data set [2] stood at 1800 nM. Besides, the IC50 with Toxoplasma gondii [3] is 590 nM.

With `CCN(CC)C(=O)C1=C(C)[C@@H]2CC[C@@H](C)[C@@H]3CC[C@@]4(C)OO[C@@]23[C@H](O1)O4`, the selectivity ratio in data set [1] was determined as 2.1. The CC50 at 120 h in data set [2] is 23000 nM. For the same compound, the IC50 in the data set with Toxoplasma gondii [3] is 11000 nM.

Turning to `CC1=C(c2nccs2)O[C@@H]2O[C@@]3(C)CC[C@H]4[C@H](C)CC[C@@H]1[C@@]24OO3`, in data set [1], the selectivity ratio amounted to 511. For the same compound, the CC50 at 120 h in data set [2] was not below 320000 nM. Besides, the half-inhibitory concentration (IC50) in the data set with Toxoplasma gondii [3] came out at 1100 nM.

Take `CC1=C(c2nc(C)no2)O[C@@H]2O[C@@]3(C)CC[C@H]4[C@H](C)CC[C@@H]1[C@@]24OO3`: in data set [1], the selectivity ratio is 669. Besides, the CC50 at 120 h in data set [2] is not below 320000 nM. For the same compound, the half-inhibitory concentration (IC50) in the data set on Toxoplasma gondii [3] worked out at 840 nM.

As to `CC1=C(c2ncc(C)s2)O[C@@H]2O[C@@]3(C)CC[C@H]4[C@H](C)CC[C@@H]1[C@@]24OO3`, the result in the data set on Toxoplasma gondii [4], with Toxoplasma gondii [5] and with Toxoplasma gondii [6] was Active. The selectivity ratio in data set [1] came out at 1520. For the same compound, the CC50 at 120 h in data set [2] was not below 320000 nM. Besides, the 50% inhibitory concentration (IC50) in the data set on Toxoplasma gondii [3] was 370 nM.

Consider `CO[C@H]1O[C@@H]2O[C@@]3(C)CC[C@H]4[C@H](C)CC[C@@H]([C@H]1C)[C@@]24OO3` [ARTEMETHER], for which the selectivity ratio in data set [1] is 1810. The CC50 at 120 h in data set [2] is not below 320000 nM. In the data set with Toxoplasma gondii [3], the IC50 was determined as 310 nM.

For the compound `CSc1ccc(-c2csc(C3=C(C)[C@@H]4CC[C@@H](C)[C@@H]5CC[C@@]6(C)OO[C@@]45[C@H](O3)O6)n2)cc1`, the selectivity ratio in data set [1] came to 1410. For the same compound, in data set [2], the CC50 at 120 h is not below 320000 nM. Besides, the 50% inhibitory concentration (IC50) with Toxoplasma gondii [3] was determined as 400 nM.
